Screening results from PubChem.
Sampled rows, rich in hits. Any-hit rate of the full collection: about 11%.
M1 agonist = M1 muscarinic receptor agonists, primary screen, CHO-M1 cells, Fluo-4 calcium, agonist mode; Muscarinic acetylcholine receptor M1; Fluo-4 calcium fluorescence; hits give high values; B-score at 10 µM; 64,000 compounds, 3% hits; AID 626, 2007;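 active = fluorescence rise, raw or as B-score row- and column-corrected plate score, outside the 99.7% band of its plate's samples, either direction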
mHtt clearance = clearance of mutant huntingtin inclusions, primary screen, imaging, HeLa Exon1htt(103Q)mCFP, confocal imaging. inhibition, % at 1.5 µM. aggregate imaging; zero = plate's median compound well. 47,000 compounds, 0.42% hits;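 active = inhibition of aggregate fluorescence above about 70%, also judged a hit by eye on the cell image, limit read from the data, passing the limit was not always enough; inconclusive = no rule stated for this call; inactive = not judged a hit on image review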;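 also: cells exposed to compound for three days before fixation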
SF-1 act = activators of human SF-1, primary screen, cell-based, CHO-K1, Gal4-SF-1 LBD, luciferase luminescence | Steroidogenic factor 1 (Homo sapiens), Q13285 | CHO-K1 Gal4-SF-1 LBD luciferase reporter; % increase over DMSO SF-1-specific signal | activation, % at 10 µM | 65,000 compounds, 1.9% hits | AID 522, 2006;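 active = activation above the mean activation of all tested compounds plus 3 SD, cut at about 50% in these data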
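Assay system – CHO-K1 cells with Gal4–hSF-1 LBD chimera plus Gal4-driven luciferase · Quantity – 4,000 cells per well · Times – compound added 1 h post-seeding, 20 h exposure at 37 °C, 5% CO2 · Measured by – luciferase light emission · Benchmarks – DMSO and mock-transfected background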
M1 antag = antagonists of rat M1 muscarinic receptor. CHO-M1 cells, Fluo-4 calcium, ACh EC80 antagonist mode; hits give low values. B-score at 10 µM. 64,000 compounds, 3.4% hits. AID 628, 2007;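 active = calcium fluorescence response, raw or row-and-column corrected B-score, differing from the plate sample mean either way at a set confidence level, mostly lower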
D1 allo mod = D1 CRE-luciferase signal change, two-sided – cell-based, HEK293 D1, dopamine EC30, D1 allosteric modulator project, primary screen. D(1A) dopamine receptor (Homo sapiens), P21728. dopamine EC30 potentiation; actives deviate in either direction. B-score at 10 µM. 58,000 compounds, 5.9% hits;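 active = luminescence count or its row- and column-corrected plate score outside the 99.7% band of the plate's sample wells, on either side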
RORa activator = activators of orphan receptor RORA, primary screen, cell-based, luminescence; Nuclear receptor ROR-alpha (Homo sapiens), P35398; CHO-K1 Gal4-RORA LBD luciferase reporter; percent increase over mock-subtracted basal signal; activation, % at 10 µM; 65,000 compounds, 1.5% hits; AID 560, 2006;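 active = activation above the mean of all tested compounds plus 3 SD, cut at about 49% in these data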;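 also: 0% = DMSO-treated RORA cells and 100% = added signal equal to DMSO minus mock-transfected cells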
Target sequence (P35398 whole entry, looked up, the tested form may be a part): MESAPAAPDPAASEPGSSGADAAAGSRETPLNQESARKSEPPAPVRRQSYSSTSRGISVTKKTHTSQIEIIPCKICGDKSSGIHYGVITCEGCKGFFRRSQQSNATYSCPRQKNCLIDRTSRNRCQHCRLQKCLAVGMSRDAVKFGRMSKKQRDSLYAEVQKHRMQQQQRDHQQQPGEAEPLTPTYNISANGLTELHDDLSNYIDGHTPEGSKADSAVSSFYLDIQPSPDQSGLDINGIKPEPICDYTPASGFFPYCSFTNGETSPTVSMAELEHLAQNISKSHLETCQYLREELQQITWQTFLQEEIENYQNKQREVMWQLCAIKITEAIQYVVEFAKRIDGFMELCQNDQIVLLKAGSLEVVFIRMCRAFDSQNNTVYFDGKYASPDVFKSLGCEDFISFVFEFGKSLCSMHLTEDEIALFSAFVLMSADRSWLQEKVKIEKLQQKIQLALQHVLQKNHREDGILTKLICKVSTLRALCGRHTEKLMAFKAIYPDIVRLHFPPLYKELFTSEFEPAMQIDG
M1 antag conf = rat M1 muscarinic receptor antagonists, confirmation, CHO cells, Fluo-4 calcium, duplicate; calcium response (max-min fluorescence) at 10 µM; 1,700 compounds, 43% hits; ACh EC80 antagonism; hits give low values; shares compounds with M1 antag;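 active = calcium response below the same-plate mean of wells given acetylcholine alone at its 80%-effect dose, minus 3 SD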;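 also: raw fluorescence intensity difference in arbitrary instrument units and not normalized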
mGluR4 antag = human mGluR4 response to M1 antagonist hits, M1 allosteric modulator project, cell-based, antagonist mode, secondary assay 1; shares compounds with M1 antag; CHO-mGluR4 calcium flux, Fluo-4 fluorescence, glutamate EC80; hits give low values; fluorescence response (max-min) at 10 µM; 1,700 compounds, 0.9% hits; AID 678, 2007;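 active = fluorescence response below the plate's average for near-maximal glutamate wells, less 3 SD of those wells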;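 also: raw unnormalized fluorescence span taken in the window right after glutamate addition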
Numbers without * were called inactive; ? = inconclusive; / = no result given.

SMILES | M1 agonist | mHtt clearance | SF-1 act | M1 antag | D1 allo mod | RORa activator | M1 antag conf | mGluR4 antag
Cc1csc(NC(=O)c2cccc(S(=O)(=O)N3CCCCC3)c2)n1 | 0.0094 | -29 | -1 | 0.27 | 0.6 | -10 | / | /
COCCNC(=O)Cn1nc(C(F)(F)F)c(Cl)c1C | 0.075 | -58 | -6 | -0.024 | -0.14 | -15 | / | /
CN1C=CC=C/C1=C1\SC(=S)N(C2CCCCC2)C1=O | -0.036 | 3 | / | -6.1* | 0.28 | / | 488* | 261
CC(C)(C)c1ccc(OCC(O)CS(=O)(=O)c2ccccn2)cc1 (configuration not stated) | -0.43 | / | 10 | -1.8* | 1.9 | 4 | 660 | 262
O=S(=O)(c1ccc(OCC(O)CN2CCc3ccccc3C2)cc1)N1CCOCC1 (configuration not stated) | 0.62 | / | -2 | -3.7* | 0.046 | 9 | 422* | 252
O=C(NCc1cccnc1)C1CCCCN1S(=O)(=O)c1ccc(F)cc1 (configuration not stated) | -0.038 | / | 1 | -0.0042 | / | -7 | / | /
Cc1sc2ncnc(SCC(=O)N3CCCC3=O)c2c1C | -1.4 | / | -6 | -4.3* | 2 | -8 | 651 | 262
COc1ccc(-c2noc(-c3cc(C)cc(C)c3)n2)cc1OC | -1.4 | / | 7 | -3.1* | -0.64 | -22 | 468* | 231
COc1cc(C2N(c3ccc(F)cc3)C(=O)C3CCCN32)cc(OC)c1OC (configuration not stated) | -0.16 | -257 | -10 | -4.4* | -0.39 | -6 | 634 | 237
Cc1cc(NC(=O)CSc2cn(C)c3ccccc23)no1 | 1.1 | -14 | -18 | 0.00036 | -0.62 | -15 | / | /
CCOC(=O)N1CCN(C(=O)c2ccc3c(c2)sc2nc(-c4ccccc4)cn23)CC1 | 3.1 | / | 110* | -2.9* | / | 62* | 397* | 292
CCOCCCn1cnc2c(c1=O)c1nc3ccccc3nc1n2-c1ccc(C)cc1 | 0.68 | / | -17 | 0.54 | 0.22 | 7 | / | /
CCn1nc(NC(=O)c2ccncc2)c2cc3cccc(C)c3nc21 | 0.33 | -13 | -13 | 0.43 | 0.66 | -7 | / | /
Cc1c(N)cccc1-c1nc2ccccc2[nH]1 | / | -70 | / | / | / | / | / | /
CCn1c(CNc2ccc(F)cc2)nnc1SCCN1CCCCC1 | 0.48 | 20 | -4 | -3.3* | -0.47 | -7 | 570* | 149
O=C(Nc1nccs1)c1ccc(COc2ccc(Cl)cc2)o1 | -0.0079 | 4 | 29 | -0.33 | -0.49 | 5 | / | /
Cn1c(=O)c2c(nc(SCCN3CCCCC3)n2Cc2ccccc2)n(C)c1=O | -1.1 | / | -5 | -4.7* | 0.2 | -6 | 246* | 247
COc1cc(S(=O)(=O)NC(C)C)ccc1Cl | / | 16 | / | / | / | / | / | /
Cn1c(SC2C(=O)CC(C)(C)CC2=O)nnc1-c1ccco1 | 0.03 | / | -13 | -12* | -1.5 | 17 | 675 | 199
Cc1cccc(C(=O)N=c2c(C#N)cc3c(=O)n4cccc(C)c4nc3n2Cc2ccco2)c1 | / | -26 | / | / | / | / | / | /
CN1CCC(N(C)CC(=O)Nc2cccc(Oc3ccccc3)c2)CC1 | 0.28 | / | -8 | -2.8* | -0.53 | -20 | 454* | 236
COc1ccccc1CN1CCCC(C(=O)N(C)Cc2ccccc2)C1 (configuration not stated) | -0.56 | 13 | -2 | -3.8* | -0.49 | 1 | 513* | 227
CS(=O)(=O)N(CCC(=O)O)Cc1ccccc1 | -0.37 | 0 | 0 | 0.67 | 0.022 | -17 | / | /
c1ccc(-n2ncc3c(NCCN4CCOCC4)ncnc32)cc1 | -0.29 | 21 | 38 | 0.3 | -0.35 | 46 | / | /
O=C(c1cc2ccccc2oc1=O)N1CCN(c2ccc(N3CCOCC3)nn2)CC1 | -0.38 | 35 | -1 | -0.13 | 0.2 | 1 | / | /
SMILES | M1 agonist | mHtt clearance | SF-1 act | M1 antag | D1 allo mod | RORa activator | M1 antag conf | mGluR4 antag
Cc1ccc(-c2noc(CCCC(=O)N3CCOCC3)n2)cc1 | -0.55 | / | -2 | -0.46 | -0.093 | -19 | / | /
Cc1ccc(OCCCC(=O)Nc2ccc(N3CCOCC3)cc2)c(C)c1 | 0.47 | / | -4 | -2.3* | 0.001 | 4 | 603 | 236
CC1(C)Cc2c(sc3nc(-c4ccccc4)n(N)c(=O)c23)CO1 | / | -3 | / | / | / | / | / | /
O=C(c1c(Cl)nc2sccn12)N(C(=O)c1c(Cl)nc2sccn12)c1ccc(Cl)cn1 | -1.6 | / | 49 | 0.72 | -0.028 | 37 | / | /
CCCN(CCO)Cc1cccc(Cl)c1 | -0.013 | 6 | 10 | -2.6* | -0.0055 | -13 | 715 | 194
Oc1ccc(CN2CCN(c3ccccc3)CC2)c2cccnc12 | / | -16 | / | / | / | / | / | /
O=C(CN1CCN(c2ccccn2)CC1)N1c2ccccc2Sc2ccc(C(F)(F)F)cc21 | -0.3 | / | -4 | -4* | 0.12 | -22 | 450* | 171
O=C(C1CCCN(Cc2ccccc2Br)C1)N1CCCCC1 (configuration not stated) | 0.055 | / | -4 | -2.3* | 0.027 | -22 | 397* | 178
O=C(OCCN1CCCC1)C1(c2ccccc2)CCCC1 | 0.26 | / | 0 | -15* | -0.065 | 7 | 28* | 166
Cc1nn(C)cc1CN(C)C(=O)c1sc2cccc(Cl)c2c1Cl | 0.5 | / | -5 | 0.37 | 0.88 | -14 | / | /
CCSc1nnc(NC(=O)c2cnccn2)s1 | -0.25 | / | 25 | 0.16 | -0.22 | 43 | / | /
O=C(Nc1ccc(S(=O)(=O)Nc2ccc(Cl)cc2)cc1)C1CCCO1 (configuration not stated) | -0.15 | / | 6 | -1.1* | 0.057 | -24 | 575 | 297
CON1C(=O)C(=O)N(OC)C(C)(C)C1C (configuration not stated) | / | -22 | / | / | / | / | / | /
COc1cc(CNc2ccc3[nH]c(=O)[nH]c3c2)cc(Cl)c1OCC(=O)NC(C)(C)C | -1.4 | -16 | 6 | -0.78 | 1 | 7 | / | /
Cn1c(=O)oc2cc(S(=O)(=O)Nc3cccc4c3CCCC4)ccc21 | -0.79 | / | -2 | -0.42 | 2.7 | -10 | / | /
CC(C)OCCCN1C(=O)c2ccccc2C1C(=O)NC1CCCCC1 (configuration not stated) | -0.22 | -22 | 0 | -0.68 | 0.57 | -6 | / | /
O=C(Nc1ccccc1C(F)(F)F)N1CCN(c2ccc3nncn3n2)CC1 | 0.33 | / | 5 | 0.0023 | / | -1 | / | /
CCSc1ccccc1C(=O)Nc1cc(C)on1 | -0.61 | / | -14 | -3.8* | -0.91 | -16 | 537 | 193
COc1ccc(OC)c(S(=O)(=O)N2CCCc3ccccc32)c1 | -0.049 | -33 | 13 | 0.51 | 0.5 | 26 | / | /
O=c1c2ccc(-c3nnc4n3-c3ccccc3SC4)cc2nc2n1CCCCC2 | -0.22 | 15 | 8 | 0.51 | -1.6 | 9 | / | /
